Experimental data from ChEMBL document CHEMBL1123445, “Synthesis and antifolate properties of 5,10-methylenetetrahydro-8,10-dideazaminopterin” (J Med Chem, 1986).
Values after ≈ are worked out from the molar mass of the structure shown.

Experiments:
Thymidylate synthase = target: T1, Thymidylate synthase (Lactobacillus casei, UniProt P00469); assay: Compound was evaluated for the inhibition of thymidylate synthase (TS) derived from Lactobacillus casei; design: species or system Lacticaseibacillus casei
T1 sequence (P00469 whole entry): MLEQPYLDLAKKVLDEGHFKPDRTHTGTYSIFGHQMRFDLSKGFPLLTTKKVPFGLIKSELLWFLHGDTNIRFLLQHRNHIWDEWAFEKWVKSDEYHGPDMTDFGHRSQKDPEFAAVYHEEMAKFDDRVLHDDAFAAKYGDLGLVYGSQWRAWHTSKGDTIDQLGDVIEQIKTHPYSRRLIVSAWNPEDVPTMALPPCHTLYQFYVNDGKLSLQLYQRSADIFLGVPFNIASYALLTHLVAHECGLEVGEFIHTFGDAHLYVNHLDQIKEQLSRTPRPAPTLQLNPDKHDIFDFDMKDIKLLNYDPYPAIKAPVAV

Dihydrofolate reductase = Dihydrofolate reductase (Lactobacillus casei, UniProt P00381); assay: Compound was evaluated for the inhibition of dihydrofolate reductase (DHFR)derived from Lactobacillus casei; design: species or system Lacticaseibacillus casei
Sequence of Dihydrofolate reductase (P00381 whole entry): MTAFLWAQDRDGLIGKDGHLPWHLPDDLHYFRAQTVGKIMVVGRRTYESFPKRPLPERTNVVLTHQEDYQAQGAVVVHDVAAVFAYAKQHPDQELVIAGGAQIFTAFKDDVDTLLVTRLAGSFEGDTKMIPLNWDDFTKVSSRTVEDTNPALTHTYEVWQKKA

L1210 [1] = assay: Compound was evaluated for inhibitory activity against DHFR in L1210 cells; type: functional, cell-based, Mus musculus
Lacticaseibacillus casei [2] = assay: Compound was evaluated for growth inhibition in Lactobacillus casei ATCC 7469; type: functional, organism-based
How it was run: (§1)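 Lactobacillus casei growth was measured in medium with folate at 1 ng/mL.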

Enterococcus faecium [3] = assay: Compound was evaluated for growth inhibition in Streptococcus faecium MTX-resistant; type: functional, organism-based
How it was run: (§2)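 Bacterial growth inhibition was run in medium with folate at 1 ng/mL.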

Lacticaseibacillus casei [4] = assay: Compound was evaluated for growth inhibition in Lactobacillus casei MTX-resistant; type: functional, organism-based; how it was run: as §1
Enterococcus faecium [5] = assay: Compound was evaluated for growth inhibition in Streptococcus faecium ATCC 8043; type: functional, organism-based; how it was run: as §2
L1210 [6] = assay: Compound was evaluated for growth inhibition in L1210 murine leukemia cells; type: functional, cell-based; settings: Mus musculus
[7] = Lacticaseibacillus casei, read-out: IC50

Structure (SMILES)	IC50 (Thymidylate synthase)	IC50 (Dihydrofolate reductase)	Ki (L1210 [1])	IC50 (Lacticaseibacillus casei [2])	IC50 (Enterococcus faecium [3])	IC50 (Lacticaseibacillus casei [4]; [7])	IC50 (Enterococcus faecium [5])	IC50 (L1210 [6])	IC50 (Lacticaseibacillus casei [4])
Nc1nc(N)c2c(n1)CCC1CC(c3ccc(C(=O)NC(CCC(=O)O)C(=O)O)cc3)CN21 (configuration not stated)	> 500000 nM	1500 nM	> 10 nM	1 ng/mL (≈ 0.0022 µM)	530 ng/mL (≈ 1.17 µM)	> 10000 ng/mL	2 ng/mL (≈ 0.0044 µM)	250 nM	
Nc1nc(N)c2c(n1)CCC1CC(c3ccc(C(=O)NC(CCC(=O)O)C(=O)O)cc3)C(=O)N21 (configuration not stated)	> 200000 nM	1600 nM	> 10 nM	0.54 ng/mL (≈ 0.00115 µM)	> 10000 ng/mL	> 10000 ng/mL	6.2 ng/mL (≈ 0.0132 µM)	> 10000 nM	
CN(Cc1cnc2nc(N)nc(N)c2n1)c1ccc(C(=O)N[C@@H](CCC(=O)O)C(=O)O)cc1 [METHOTREXATE]			0.0032 nM	0.009 ng/mL (≈ 1.98e-05 µM)	3300 ng/mL (≈ 7.26 µM)		0.2 ng/mL (≈ 0.00044 µM)	2.5 nM	> 500000 ng/mL
